Screens as filed in PubChem BioAssay.
A3A deaminase = blocks human APOBEC3A ssDNA deamination; inhibition, % at 20 µM; 330,000 tested, 0.41% active; recombinant A3A, FAM/TAMRA ssDNA deamination fluorescence; AID 493011; P31941;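 active = at least 40% inhibition at 20 µM here, with at most 30% in a related deaminase screen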;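 note: plate controls were A3A with DMSO for no effect and wells lacking A3A enzyme for full effect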
Target sequence (P31941 whole entry, looked up): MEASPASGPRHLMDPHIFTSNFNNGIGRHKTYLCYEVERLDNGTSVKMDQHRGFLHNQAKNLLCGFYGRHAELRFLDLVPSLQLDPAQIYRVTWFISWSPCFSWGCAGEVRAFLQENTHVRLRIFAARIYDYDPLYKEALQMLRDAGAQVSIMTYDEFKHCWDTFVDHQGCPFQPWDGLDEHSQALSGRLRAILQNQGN
CAL PDZ FP-1 = blocks peptide binding to human CAL PDZ domain. Q9HD26. 330,000 tested, 0.02% active. AID 504414. inhibition, % at 20 µM. purified CAL PDZ, TMR-peptide fluorescence polarization, 1 h;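 active = highest replicate inhibition of at least 40%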;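 note: plate controls were DMSO neutral control wells for no effect and unlabeled competitor peptide control wells for full effect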
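Material – purified CerCALP PDZ construct · Detection – FP readout, S and P plane fluorescence · Measure – percent inhibition from loss of millipolarization · Controls – unlabelled peptide for full inhibition, DMSO wells as neutral · Probe or stimulus – TMR-labelled reporter peptide T*-PRC34 bound in PDZ groove · Times – 1 h at RT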
A3G deaminase = APOBEC3G (human) deaminase inhibition; Q9HC16; inhibition, % at 20 µM; recombinant A3G, ssDNA deamination FAM/TAMRA fluorescence; 330,000 tested, 0.28% active; AID 493012;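 active = inhibition of at least 40% at 20 µM, with no more than 30% in the related APOBEC3A deaminase screen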;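 note: plate controls were DMSO wells with A3G for no effect and wells lacking A3G enzyme for full effect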
Target sequence (Q9HC16 whole entry, looked up): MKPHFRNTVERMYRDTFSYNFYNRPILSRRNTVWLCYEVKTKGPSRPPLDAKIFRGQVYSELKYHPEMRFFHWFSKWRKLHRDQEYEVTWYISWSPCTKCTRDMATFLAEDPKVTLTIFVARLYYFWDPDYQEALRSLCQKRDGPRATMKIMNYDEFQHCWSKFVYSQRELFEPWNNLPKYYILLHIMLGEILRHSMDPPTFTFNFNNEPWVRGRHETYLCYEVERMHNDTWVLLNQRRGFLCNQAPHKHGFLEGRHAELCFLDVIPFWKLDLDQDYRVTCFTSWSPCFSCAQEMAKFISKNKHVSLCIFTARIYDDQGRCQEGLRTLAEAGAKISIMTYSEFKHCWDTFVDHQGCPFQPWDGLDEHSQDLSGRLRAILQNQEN
LANA DNA inh = inhibitors of KSHV LANA C-terminal domain DNA binding | MBP-C-LANA/FAM-LBS DNA binding, fluorescence polarization | inhibition, % at 9 µM | 340,000 tested, 0.078% active | AID 504423;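 active = highest replicate inhibition at or above 60% at 9 µM, even if other replicates fall short; inactive = all replicates below 60% inhibition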;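 note: 0% = neutral control wells and 100% = 4 µM acridine orange control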
CAL PDZ FP-2 = CAL PDZ (human) peptide binding inhibition | 300,000 tested, 0.92% active | AID 602252 | purified CAL PDZ, TMR-peptide fluorescence polarization, 1 h | inhibition, % at 24.9 µM | Q9HD26;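 active = mean inhibition of at least 30% with at least half of replicates also reaching 30%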;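 note: 0% = DMSO neutral control and 100% = excess unlabeled competitor peptide PRC23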
Keap1-Nrf2 PPI = Keap1-Nrf2 (human) interaction inhibition; Keap1 Kelch-Nrf2 peptide fluorescence polarization, 1536-well; inhibition, % at 9.4 µM; 340,000 tested, 0.15% active; AID 504523; in the data active = inhibition above about 12%;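 note: human Keap1 Kelch domain with fluorescein labeled Nrf2 9mer peptide probe; 0% = neutral control wells and 100% = peptide positive control; higher means more block of Keap1 binding to Nrf2 peptide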
* marks the source's active call; other numbers are inactive results; . = no result given; + = active, no number; ! = not active in a repeat. A selection: hits, their analogues and other compounds. The true share with any hit is near 1.7%.

SMILES	A3A deaminase	CAL PDZ FP-1	A3G deaminase	LANA DNA inh	CAL PDZ FP-2	Keap1-Nrf2 PPI
Cc1ccc(OCCOc2cccc(Br)c2)c([N+](=O)[O-])n1	-4	0	-6	0	-1	7
CCc1noc(C)c1C(=O)N(CC(C)C)c1c(N)n(Cc2ccccc2)c(=O)[nH]c1=O	-1	-2	-1	-1	1	-2
Cc1ccccc1NC(=O)CN1C(=O)CSc2ccc(S(=O)(=O)N3CCCC3)cc21	-5	-2	-2	0	-1	0
CCCCOc1ccc(C(=O)N2CCN(CC(=O)Nc3ccc(C)cc3)CC2)cc1OC	-4	-1	-3	0	-2	0
O=c1[nH]c2nc(Cl)nc(Cl)c2[nH]1	.	-1	.	1	81*	-7
COc1ccc(CC(=O)NCCC(C)C)cc1S(=O)(=O)N1CCOCC1	-1	-2	4	-2	42*	-2
CC(C)(C)N(NC(=O)Nc1ccc(F)cc1)C(=O)c1ccccc1	0	-1	-8	0	.	0
CC(C)=C(NC(=O)c1ccccc1)C(=O)NCCc1nc2ccccc2[nH]1	-4	0	-6	-1	38*	2
CCc1ccc(CN(C)Cc2nc(Cc3cccc(C(F)(F)F)c3)no2)nc1	-1	0	-3	0	1	4
CCCc1c(C)c2cccc(C)c2[nH]c1=O	-16	.	-3	0	-6	-1
C=CCn1c(SCC(=O)/C(C#N)=C(\C)N)nc2sc(CC)cc2c1=O	4	0	0	-3	40*!	-3
COC(=O)c1cc(S(=O)(=O)NCc2ccc(S(N)(=O)=O)cc2)oc1C	1	0	-7	-2	.	2
COc1ccc(CNC(=O)c2ccc(Br)cc2)cc1	1	.	-4	.	.	.
CC(=O)c1cccc(NC(=O)C(C)OC(=O)CCn2c(C)csc2=O)c1 (centres undefined)	-2	0	-7	-1	62*	-1
CCOc1ccccc1-n1c(SCC(=O)N2CCOCC2)nnc1-c1ccccn1	-3	.	-5	0	42*	3
NC(=O)Nc1ccc(C(=O)OCC(=O)N(Cc2ccccc2)C2CCS(=O)(=O)C2)cc1 (centres undefined)	2	0	-7	0	37*	1
C[N+](C)=C1SCC(C)(/C=N/O)S1 (centres undefined)	3	-1	16	-3	-13	-5
N#CC(c1nc2ccccc2nc1OCCO)S(=O)(=O)c1ccccc1 (centres undefined)	2	-1	-1	4	-1	-1
O=C1C=C(Nc2ccccc2C(=O)O)c2ccccc2C1=O	11	2	-2	2	76*	4
O=C(Nc1ccc(CSc2ccccc2)cc1)c1ccco1	-9	-4	-9	-1	63*	-2
O=C(CC1C(=O)NCCN1Cc1cccc(F)c1)NCCCCCN1CCOCC1 (centres undefined)	1	-1	-5	2	48*	1
Cc1cccc(N(CC(=O)NCc2ccco2)C(=O)CCC(=O)Nc2nccs2)c1C	-7	1	-7	0	-5	1
CN(C)c1ccc(C(=S)N2CCN(c3ccccc3)CC2)cc1	-5	.	-5	1	50*	5
COc1ccc(COC(=O)C2CC(=O)N(Cc3ccccc3)C2)cc1 (centres undefined)	-2	0	-2	1	+	7
COC(=O)c1ccc(NC(=O)C2CC3CCC2C3)cc1 (centres undefined)	-4	-3	-4	-1	32*	1
SMILES	A3A deaminase	CAL PDZ FP-1	A3G deaminase	LANA DNA inh	CAL PDZ FP-2	Keap1-Nrf2 PPI
COC(=O)c1ccc(/C=N/Nc2nc(-c3ccccc3)cs2)cc1	-1	-1	-1	2	.	2
CCC(C)(C(=O)NC1CCCC1)N(C(=O)CC1NC(=O)NC1=O)c1ccc(C)cc1 (centres undefined)	0	0	0	0	60*	-2
Cc1ccc(OCCCn2c(CO)nc3ccccc32)cc1	-1	-1	-1	1	5	0
Cc1c(C)n(Cc2ccc(F)cc2)c2ccc(C(=O)NCCN3CCOCC3)cc12	-5	1	-4	0	90*	-4
Cc1ccc(S(=O)(=O)CCC(=O)OCn2nnc3ccccc3c2=O)cc1	3	-1	0	0	1	-2
O=Cc1ccc(C(=O)OCC(=O)Nc2ccc(F)cc2F)cc1	-2	0	-6	1	-3	5
Oc1ccccc1-c1cc(-c2ccc(F)cc2)n[nH]1	-6	-1	-6	-1	34*	-1
CN(C(=O)COC(=O)c1nn(C)c(=O)c2ccccc12)c1c(N)n(Cc2ccccc2)c(=O)[nH]c1=O	0	-1	-9	1	0	0
O=C(CSc1nnc(CNC(=O)c2ccccc2)o1)NCc1ccccc1Cl	-4	-1	-13	-1	-2	-5
C=C(C)CSc1nnc([C@@H]2CCCN2)o1	0	0	-11	1	42*	2
CCN1CCN(C(=O)c2cc(COc3ccc(F)cc3F)on2)[C@@H](C)C1=O	-1	0	-2	2	0	-2
CCOC(=O)N1CCC(NC(=O)CC2C(=O)NCCN2Cc2ccccc2F)CC1 (centres undefined)	2	-1	-6	0	-7	0
C=CCn1c(CNC(=O)c2cccs2)nnc1SCC(=O)c1ccc(Br)cc1	1	-1	-2	-1	.	-1
Cc1ccc(C)c(S(=O)(=O)Nc2cc(SCC(=O)O)c(O)c3ccccc23)c1	.	45*	.	3	17	61*
O=C(OCc1ccccc1)N1CCC2CC1c1cc(-c3ccccc3)ccc12 (centres undefined)	.	0	.	-1	53*	-1
O=C1NC(=O)/C(=C/c2ccc(N3CCOCC3)o2)N1	30	-1	17	2	31*	1
COCCN1C(=O)N[C@@H](c2ccccc2)[C@@H](C(=O)OC)[C@H]1C	-2	1	-8	0	1	2
O=C(NC(=S)NC1CCCCC1)c1ccc(F)cc1	-8	-1	-11	0	44*	-5
CCc1cccc(OCC(=O)Nc2cc(S(=O)(=O)N3CCOCC3)ccc2N2CCCC2)c1	-5	-1	-3	0	-2	-1
C=CCSc1ncnc2c1oc1nc3c(cc12)COC(C)(C)C3	2	-1	1	-1	84*	-3
COc1ccc(S(=O)(=O)N(CC(=O)Nc2ccc3c(c2)OCO3)c2ccccc2OC)cc1	-3	0	-4	-3	-2	0
CCN1C(=O)c2ccccc2Sc2ccc(C(=O)O)cc21	-4	-3	-4	0	.	-2
